The values that follow come from publication PMC3119342 (Chemistry & biology, 2011).

Entries after “also recorded” stand apart in the source; their conditions may differ.

Test [1] relates to PC3 cells. The test can be described thus: Serum-free cell survival assay. Format: cell-based, human. The conditions noted are these: prostate cancer (PC3) cells; JW480 1 μM, 48 h in situ.
The subject of test [2] is PC3 cells. The test can be described thus: Invasion assay. In kind it is cell-based, human. The conditions noted are these: prostate cancer (PC3) cells; JW480 1 μM, 48 h in situ.
Test [3] relates to LNCaP cells. The test can be described thus: Cell survival assay in LNCaP cells. In kind it is cell-based, human. The conditions noted are these: which express low levels of KIAA1363.
For test [4], the system named is PC3 tumor xenograft. The test can be described thus: PC3 tumor xenograft growth in SCID mice. In kind it is in vivo, mouse. Particulars: 80 mg/kg, oral gavage, one dose per day, versus vehicle. In outline:
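PC3 cells were washed, trypsinised, resuspended serum-free at 2.0 × 10^4 cells/μL, and 100 μL was injected into the flank of C.B17 SCID mice. Dosing was once daily by oral gavage in PEG300 (4 μL/g) or vehicle, starting immediately after injection. Tumours were measured with calipers every 3 days and excised 4 hr after the final dose on day 33 for ABPP.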

Test [5] deals with other mouse brain serine hydrolases. The test can be described thus: Gel-based competitive ABPP, other serine hydrolases of mouse brain proteome. In kind it is biochemical.
Test [6] has as its target AChE (Mus musculus, UniProt P21836). Particulars: mouse brain proteome; for IC50: read-out: IC50 for AChE, substrate acetylthiocholine.
Test [7] has as its target serine hydrolase activities detected in the brain proteome (Mus musculus, UniProt P21836). Particulars: brain proteome of treated mice (Figure 4C).
Test [8] has as its target T1, KIAA1363 (2-acetyl MAGE hydrolase activity) (Homo sapiens, UniProt Q6PIU2).
T1 sequence (Q6PIU2 1-408): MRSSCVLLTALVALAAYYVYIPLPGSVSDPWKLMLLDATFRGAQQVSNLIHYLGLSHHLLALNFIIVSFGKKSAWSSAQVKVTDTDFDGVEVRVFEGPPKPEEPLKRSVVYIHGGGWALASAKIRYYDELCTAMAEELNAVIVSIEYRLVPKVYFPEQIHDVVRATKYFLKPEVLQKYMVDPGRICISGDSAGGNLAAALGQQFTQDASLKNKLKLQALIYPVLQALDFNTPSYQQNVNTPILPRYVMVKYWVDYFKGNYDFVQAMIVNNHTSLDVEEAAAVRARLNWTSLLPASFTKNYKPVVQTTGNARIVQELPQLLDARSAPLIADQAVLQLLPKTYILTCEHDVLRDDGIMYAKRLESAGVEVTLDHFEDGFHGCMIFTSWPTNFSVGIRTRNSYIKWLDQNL
The test can be described thus: 2-Acetyl MAGE hydrolytic activity assay in prostate cancer cells. In kind it is cell-based. The conditions noted are these: 1 μM, 48 h.

Test [9] deals with MAGE lipids. The test can be described thus: Lipid measurements. Format: cell-based, human. Particulars: for MAGE lipid levels: 1 μM, 48 hr; for MAGE lipids: prostate cancer cells (Figure S4).
Test [10] concerns PC3 cells. The test can be described thus: Cell migration assay. Format: cell-based, human. The conditions noted are these: prostate cancer (PC3) cells; JW480 1 μM, 48 h in situ.
Test [11] relates to serine hydrolase activities detected in PC3 cells. The test can be described thus: Competitive ABPP-MudPIT of PC3 cells treated in situ. The conditions noted are these: 1 μM in situ, ~30 serine hydrolase activities. Format: cell-based, human.
In test [12] the target is T2, KIAA1363 (Homo sapiens, UniProt Q6PIU2).
T2 sequence (Q6PIU2 1-408): T1 sequence (Q6PIU2 1-408)
The test can be described thus: Gel-based competitive ABPP in living PC3 cells. In kind it is cell-based. Particulars: for IC50: read-out: IC50 for KIAA1363.

The target in test [13] is T2, KIAA1363. The test can be described thus: Gel-based competitive ABPP in PC3 cell proteomes. In kind it is biochemical. The conditions noted are these: read-out: IC50 for human KIAA1363, in vitro treatment.
The target of test [14] is T3, brain KIAA1363 (Mus musculus, UniProt Q8BLF1).
T3 sequence (Q8BLF1 1-408): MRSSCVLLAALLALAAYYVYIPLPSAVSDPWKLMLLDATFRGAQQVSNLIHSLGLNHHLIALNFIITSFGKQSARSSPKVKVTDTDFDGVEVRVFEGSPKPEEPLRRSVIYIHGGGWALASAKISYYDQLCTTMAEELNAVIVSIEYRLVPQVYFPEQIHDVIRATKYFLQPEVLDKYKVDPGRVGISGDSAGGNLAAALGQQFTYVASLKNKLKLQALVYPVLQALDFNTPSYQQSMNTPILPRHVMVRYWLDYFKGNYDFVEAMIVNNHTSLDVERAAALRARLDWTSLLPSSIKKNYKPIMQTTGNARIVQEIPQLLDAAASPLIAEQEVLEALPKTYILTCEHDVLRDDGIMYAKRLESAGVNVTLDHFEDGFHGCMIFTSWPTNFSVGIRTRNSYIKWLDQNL
The test can be described thus: Competitive ABPP of brain proteomes from inhibitor-treated mice. Format: in vivo. Particulars: for inhibition of brain KIAA1363: 4 hr.

Test [15] concerns the target T4, HSL (Mus musculus, UniProt P54310).
T4 sequence (P54310 1-759): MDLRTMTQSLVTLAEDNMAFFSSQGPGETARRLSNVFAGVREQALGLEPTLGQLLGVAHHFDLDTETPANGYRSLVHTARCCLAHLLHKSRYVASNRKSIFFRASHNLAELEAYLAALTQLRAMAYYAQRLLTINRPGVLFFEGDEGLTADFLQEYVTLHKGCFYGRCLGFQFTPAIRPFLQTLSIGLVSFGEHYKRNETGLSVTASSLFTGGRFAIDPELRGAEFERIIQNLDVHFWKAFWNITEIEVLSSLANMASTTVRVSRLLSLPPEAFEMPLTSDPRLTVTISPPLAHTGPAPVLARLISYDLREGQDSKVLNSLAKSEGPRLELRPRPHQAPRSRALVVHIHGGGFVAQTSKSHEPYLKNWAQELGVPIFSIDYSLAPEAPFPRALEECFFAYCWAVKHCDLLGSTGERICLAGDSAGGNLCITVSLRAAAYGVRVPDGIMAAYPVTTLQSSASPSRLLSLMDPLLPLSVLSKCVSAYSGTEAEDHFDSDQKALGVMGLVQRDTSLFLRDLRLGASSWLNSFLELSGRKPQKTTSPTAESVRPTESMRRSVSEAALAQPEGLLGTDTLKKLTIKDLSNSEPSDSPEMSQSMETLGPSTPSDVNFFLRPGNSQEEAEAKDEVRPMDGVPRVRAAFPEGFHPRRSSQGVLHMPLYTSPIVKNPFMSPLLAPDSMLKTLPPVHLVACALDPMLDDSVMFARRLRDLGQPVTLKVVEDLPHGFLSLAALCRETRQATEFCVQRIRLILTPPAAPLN
The test can be described thus: Competitive ABPP in rosiglitazone-differentiated 3T3-10T1/2 adipocyte proteome. In kind it is biochemical.

In test [16] the target is T5, mouse brain KIAA1363 (Mus musculus, UniProt Q8BLF1).
T5 sequence (Q8BLF1 1-408): T3 sequence (Q8BLF1 1-408)
The test can be described thus: Gel-based competitive ABPP. Particulars: read-out: IC50 for KIAA1363, mouse brain proteome. Format: biochemical.

For test [17], the target named is T6, FAAH (Mus musculus, UniProt O08914).
T6 sequence (O08914 1-579): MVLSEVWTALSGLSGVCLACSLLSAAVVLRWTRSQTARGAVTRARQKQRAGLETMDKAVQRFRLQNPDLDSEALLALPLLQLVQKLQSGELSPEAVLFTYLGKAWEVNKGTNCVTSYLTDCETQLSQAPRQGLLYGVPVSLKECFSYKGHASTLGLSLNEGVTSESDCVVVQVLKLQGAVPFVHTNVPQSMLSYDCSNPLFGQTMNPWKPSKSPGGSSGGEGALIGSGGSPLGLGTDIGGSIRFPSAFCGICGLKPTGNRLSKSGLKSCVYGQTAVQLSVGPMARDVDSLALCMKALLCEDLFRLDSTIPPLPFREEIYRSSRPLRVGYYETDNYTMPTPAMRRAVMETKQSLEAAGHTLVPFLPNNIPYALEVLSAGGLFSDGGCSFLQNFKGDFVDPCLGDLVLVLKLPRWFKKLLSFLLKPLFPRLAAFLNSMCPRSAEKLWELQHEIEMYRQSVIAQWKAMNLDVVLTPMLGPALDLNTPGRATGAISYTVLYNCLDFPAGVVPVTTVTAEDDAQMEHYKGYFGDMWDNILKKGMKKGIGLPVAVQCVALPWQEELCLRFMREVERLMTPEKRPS
The test can be described thus: Competitive ABPP of FAAH in mouse brain proteome. In kind it is biochemical. Particulars: gel-based competitive ABPP of a mouse brain proteome.

Chain of AChE (P21836 32-614): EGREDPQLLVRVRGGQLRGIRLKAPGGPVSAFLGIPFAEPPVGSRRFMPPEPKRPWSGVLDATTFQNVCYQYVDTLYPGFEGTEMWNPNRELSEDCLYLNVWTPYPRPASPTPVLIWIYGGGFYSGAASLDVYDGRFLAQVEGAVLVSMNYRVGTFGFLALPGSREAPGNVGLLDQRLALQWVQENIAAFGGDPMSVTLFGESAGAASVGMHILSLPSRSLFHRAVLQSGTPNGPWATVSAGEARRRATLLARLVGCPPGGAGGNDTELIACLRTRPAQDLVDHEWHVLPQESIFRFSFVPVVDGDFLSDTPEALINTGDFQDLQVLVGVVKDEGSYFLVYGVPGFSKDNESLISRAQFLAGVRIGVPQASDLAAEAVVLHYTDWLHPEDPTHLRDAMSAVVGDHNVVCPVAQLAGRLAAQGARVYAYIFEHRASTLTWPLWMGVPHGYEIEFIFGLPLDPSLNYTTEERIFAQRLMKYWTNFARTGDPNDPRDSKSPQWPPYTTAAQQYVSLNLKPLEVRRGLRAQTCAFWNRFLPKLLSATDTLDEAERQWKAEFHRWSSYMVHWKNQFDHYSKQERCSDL
Chain of serine hydrolase activities detected in the brain proteome (P21836 32-614): as above

With `CC(C)c1ccccc1OC(=O)NCCc1ccc2ccccc2c1` [JW480], the “survival in serum-free media” value in [1] is listed as “reductions; also recorded: reduced”. Further, in test [2], the invasion result is “reductions; also recorded: reduced”. Moreover, the “survival in LNCaP cells” value in test [3] is on record as “did not affect”. Besides, the PC3 tumor growth result in test [4] is listed as “significantly impaired; also recorded: significantly reduces”. Further, the “cross-reactivity with other mouse brain serine hydrolases” value in test [5] was “negligible cross-reactivity”. The “cross-reactivity with AChE” value in test [6] is reported as “negligible cross-reactivity”. The IC50 (as a rule, the concentration that inhibits the measured activity by half) was more than 100000 nM in test [6]; 6 nM in test [12] (PC3 cells, in situ); 6 to 12 nM in [12] (living PC3 cells, in situ treatment, presence or absence of 10% fetal calf serum); 12 nM in test [13]. Moreover, the “cross-reactivity with AChE by competitive ABPP-MudPIT” value in [7] is reported as “negligible cross-reactivity”. The “2-acetyl MAGE hydrolase activity” value in test [8] (DU145 cells) and in [8] (PC3 cells) was “completely blocked; also recorded: ablates” each time. For the same compound, the MAGE lipid levels entry in [9] (DU145 cells) and in [9] (PC3 cells) was “significant reductions; also recorded: significantly reduces” throughout. Further, in test [10], the migration result was “reductions; also recorded: reduced”. For the same compound, the “off-target activity across serine hydrolases by ABPP-MudPIT” value in test [11] was “no off-target activity; also recorded: only KIAA1363 was inhibited”. In addition, the “time in situ inhibition of KIAA1363 was maintained” value in [12] (1 μM, in situ) is “at least 48 hr”. Also, the “time of full inhibition of KIAA1363 in mice” value in test [14] (following a single administration, orally active) is “at least 24 hrs”. The “inhibition of brain KIAA1363” value in test [14] (mice, 5 mg/kg i.p.) is on record as “complete inhibition”; in [14] (mice, 20 mg/kg oral) it was “complete inhibition”. Besides, the “time inhibition of KIAA1363 was maintained in vivo” value in test [14] (mice, single administration, 20 mg/kg, oral) is reported as “up to 24 hr”. In [15], the “cross-reactivity with HSL” value is given as “negligible cross-reactivity”.

As to `CCCCOC[C@H]1CCCC[C@H]1COCCNC(=O)Oc1ccccc1F` [AS115, reference compound], the “survival in serum-free media” value in test [1] is given as “also observed”. For the same compound, the invasion result in [2] is reported as “also observed”. Moreover, in [9], the MAGE lipids result is recorded as “reductions”.

With `COc1ccc(CNC(=O)Oc2cccc3c2OC(C)(C)C3)cc1` [JW148], in test [1], the “survival in serum-free media” value is given as “also observed”. Further, the invasion result in [2] is “also observed”. In test [6], the “cross-reactivity with AChE” value is given as “cross-reactivity”. Besides, the IC50 in test [6] is 1000 nM; in [16], approximately 200 nM. In addition, the “selectivity for KIAA1363 compared to FAAH” value in test [17] was “good selectivity”. Besides, in test [9], the MAGE lipids entry is on record as “reductions”. The migration entry in test [10] is listed as “also observed”. Also, in test [15], the “cross-reactivity with HSL” value is on record as “cross-reactivity”.

Turning to `CC1(C)Cc2cccc(OC(=O)NCc3ccc(F)cc3)c2O1` [WWL38], the “cross-reactivity with AChE” value in [6] is “cross-reactivity”. The IC50 in test [16] was approximately 200 nM. Moreover, in [17], the “selectivity for KIAA1363 compared to FAAH” value is reported as “good selectivity”. In test [15], the “cross-reactivity with HSL” value is “cross-reactivity”.
